# CHO-K1 Ca PAM – nonselective activator or artifact in parental CHO-K1 calcium assay. ATP EC20, Fluo-8 calcium fluorescence; 0% at ATP EC20, 100% at ATP max. activation, % at 3 µM. 360,000 compounds, 0.02% hits. AID 602247;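 active = activation above the run cutoff, the mean activation of all test compounds plus 3 SD, cut at about 40% in these data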;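 also: peak over basal fluorescence ratio in a 140 s read after ATP addition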
# M1 ag parental – M1 agonist counterscreen hit in parental CHO-K1 cells | activation, % at 3 µM | 360,000 compounds, 0.48% hits | Fluo-8 calcium fluorescence; scaled to maximal ATP response, vehicle zero; in the data active = activation above about 15%;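 also: untransfected CHO-K1 host cells lacking M1 receptor as counterscreen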
# CHO parental Ca – signal in parental CHO cells, OX1R antagonist counter-screen; AID 463079; parental CHO-K1, ATP-induced calcium, Fluo-8 fluorescence; 330,000 compounds, 0.63% hits; inhibition, % at 5.6 µM;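 active = inhibition above that plate's mean sample inhibition plus 3 SD, cut at about 26% in these data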;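 also: 0% = ATP-challenged DMSO wells and 100% = DMSO wells without ATP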
#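 Measured by: calcium-sensitive Fluo-8 fluorescence / Test system: CHO parental line / Controls: ATP-challenged DMSO wells low, unchallenged DMSO wells high / Measure: % inhibition / Compound: single nominal dose of 5.6 µM per compound / Replicates: single well per compound, no replicates / Reagent: ATP as calcium-mobilizing challenge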
# CHO-K1 Ca antag – counter-screen for M1 antagonists: effect in parental CHO-K1 cells; inhibition, % at 3 µM; ATP-induced calcium, Fluo-8 fluorescence; 360,000 compounds, 0.6% hits;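 active = inhibition above a per-plate cutoff, the plate's mean sample inhibition plus 3 SD, cut at about 24% in these data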;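 also: 0% = DMSO plus EC80 ATP and 100% = DMSO alone without ATP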
# OX1R antag-1 – blocks the human orexin 1 receptor. O43613. CHO/OX1R cells, Fluo-8 calcium fluorescence, orexin A. inhibition, % at 5 µM. 330,000 compounds, 0.43% hits;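 active = inhibition above its plate's threshold, mean inhibition of all tested compounds on the plate plus 3 SD, cut at about 37% in these data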;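 also: 0% = orexin A challenge wells and 100% = SB-334867-A antagonist wells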
# Target sequence (O43613 whole entry, looked up): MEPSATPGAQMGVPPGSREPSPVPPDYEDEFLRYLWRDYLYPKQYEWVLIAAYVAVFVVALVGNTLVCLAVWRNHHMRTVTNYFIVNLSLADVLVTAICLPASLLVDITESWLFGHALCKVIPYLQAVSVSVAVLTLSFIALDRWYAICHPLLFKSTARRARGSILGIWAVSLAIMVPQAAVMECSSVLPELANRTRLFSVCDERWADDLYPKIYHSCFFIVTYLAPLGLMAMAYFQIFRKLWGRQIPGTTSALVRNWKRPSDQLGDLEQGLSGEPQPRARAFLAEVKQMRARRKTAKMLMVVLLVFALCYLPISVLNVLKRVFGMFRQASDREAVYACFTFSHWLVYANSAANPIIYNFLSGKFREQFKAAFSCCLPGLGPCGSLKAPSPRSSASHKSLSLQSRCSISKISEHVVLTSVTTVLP
# OX1R antag-2 – OX1R (human) antagonism; AID 485270; 330,000 compounds, 1.8% hits; O43613; inhibition, % at 6.6 µM; OX1R-expressing cells, FRET antagonist read-out; in the data active = inhibition mostly above about 38%, no sharp cut-off; inactive = mostly below about 40%;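 also: 0% = agonist challenge alone and 100% = reference antagonist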
# * marks the source's active call; other numbers are inactive results; · = no result shown. Shown are actives, neighbours in structure and some others; about 2.9% of the full set was active somewhere.
SMILES,CHO-K1 Ca PAM,M1 ag parental,CHO parental Ca,CHO-K1 Ca antag,OX1R antag-1,OX1R antag-2
COc1ccc(N=C2C(=O)Nc3ccc(C)c(Br)c32)cc1,-20.9,-0.7,-2.1,25.8*,-3.5,24.9
CCn1nnc(-c2ccccc2NS(=O)(=O)c2ccc(S(=O)(=O)N(C)C3CCCCC3)cc2)n1,6.3,1.3,-2.2,7.2,6.0,11.8
CC1CN(C(=O)c2cc(-c3ccc(Cl)s3)nc3ccccc23)CC(C)O1 (stereo unspecified),18.2,-0.4,-23.6,-10.7,-26.0,7.8
COc1cc(CNn2c(C)n[nH]c2=S)cc(Cl)c1OCc1ccc(F)cc1,25.6,4.1,34.6*,-17.1,45.2*,15.6
CCc1ccc(S(=O)(=O)NCc2csc(-c3cccnc3)n2)s1,-0.6,1.4,-21.3,17.1,8.0,63.8*
O=c1[nH]c(=S)[nH]c2nc(-c3ccccc3)cnc12,9.8,0.2,-4.4,-18.3,-11.3,63.2*
CC(=O)Nc1ncc(Cc2cc(Cl)ccc2Cl)s1,22.2,1.6,-6.8,0.3,-21.7,69.8*
O=C(CN1C(=O)COc2ccccc21)c1ccc(Cl)cc1,-7.9,0.0,-3.5,30.2*,-16.9,8.6
CNc1nc(N/N=C/c2cc3c(cc2[N+](=O)[O-])OCO3)nc(Nc2ccccc2)n1,13.9,2.0,-23.9,-10.8,-13.0,43.6*
Nc1[nH]c(=O)nc(Nc2ccccc2)c1N=O,9.7,0.1,1.6,-14.1,-17.3,55.0*
Cc1nn(-c2ccccc2)c(Cl)c1/C=N/NC(=O)c1ccc(CNc2ccccc2)o1,-4.7,0.0,3.6,2.9,-0.2,35.7
COc1ccc(CN(CCC(C)C)S(=O)(=O)c2ccccc2Br)c(OC)c1,24.9,1.7,-27.5,-21.1,41.7,37.8*
c1ccc2c(c1)Cc1cc3ccccc3nc1-2,-5.0,0.8,-16.5,-5.9,-3.6,28.1
Cc1ccc(C(=O)N(CC(=O)NC2CCCC2)c2cccc(F)c2)s1,0.2,-0.3,-8.4,-6.3,-16.5,15.5
CCNc1nc(NCC)nc(N/N=C/c2ccc([N+](=O)[O-])o2)n1,8.2,0.5,-6.1,-7.3,15.7,53.8*
O=C(c1ccc(Cl)cc1)C1CCN(C(=O)c2ccccc2F)CC1,16.2,1.4,·,-5.0,·,·
CN(C)c1nc(N)nc(-c2nc3ccccc3s2)n1,19.1,0.4,-28.1,-10.2,-12.4,58.0*
COc1ccc(F)cc1CN1CCN(C(=O)CCC(=O)Nc2nnc(C3CCCCC3)s2)CC1,0.7,0.7,-24.7,-11.7,-18.5,1.4
COc1ccc(COC(=O)C2=C(C)NC(=O)NC2c2ccc(OC)cc2)cc1 (stereo unspecified),-11.8,0.7,-32.1,4.8,-44.2,9.1
O=C(NCc1ccccc1)C1Cc2c(-c3ccc(Cl)cc3)ccnc2O1 (stereo unspecified),8.4,0.6,·,-17.2,·,·
CCOC(=O)c1cc2cc3ccccc3cc2[nH]1,3.2,2.4,6.5,1.4,-7.8,37.6*
CC(C)(O)C#Cc1ccc(C(=O)N2CCCC(CCC(=O)NCc3ccccc3F)C2)cc1 (stereo unspecified),15.2,1.9,-9.6,-2.3,4.7,3.6
O=C(O)C1=CCCc2ccc(F)cc21,21.8,1.7,·,-14.9,·,·
COC(=O)Nc1ccc(S(=O)(=O)N2CCC(C)CC2)cc1,11.2,1.7,-7.7,-6.6,1.1,11.7
O=C(/C=C/c1ccc([N+](=O)[O-])cc1)NCc1cccs1,3.5,0.1,-3.9,0.4,-1.7,55.5
SMILES,CHO-K1 Ca PAM,M1 ag parental,CHO parental Ca,CHO-K1 Ca antag,OX1R antag-1,OX1R antag-2
COc1cc(C(=O)NCCNc2nc3cc(C)ccc3cc2C#N)cc(OC)c1OC,8.5,0.3,-16.9,8.6,-15.9,54.5*
Cc1cccc(N2C(=O)c3cccc4c(N(C)CCO)ccc(c34)C2=O)c1,-6.8,19.8*,25.6,9.6,46.2*,31.0
Brc1ccc2c(c1)OCCOCCOc1cc(Br)ccc1OCCOCCOCCO2,11.8,11.1,57.0*,-10.4,71.5*,4.8
CC(=O)c1sc2nc(C)c3c(c2c1N)CCCC3,16.3,1.4,-17.7,-9.3,-32.4,50.2*
COc1ccc(OC)c2sc(N(CCCN(C)C)C(=O)c3ccc(S(=O)(=O)N4CCc5ccccc5C4)cc3)nc12,·,·,15.5,·,-12.9,22.1
CC(=O)N1CCc2cc(S(=O)(=O)NC(C(=O)NC(C)c3ccccc3)C(C)C)ccc21 (stereo unspecified),17.3,0.8,-13.2,-20.4,-19.9,8.0
Cc1cccc(N2CCN(S(=O)(=O)c3ccc4c(c3)CCC(=O)N4)CC2C)c1 (stereo unspecified),16.6,1.2,39.9*,-40.2,-6.7,27.3
CN(Cc1ccccc1)C(=O)CSc1nc2ccccc2c(=O)n1Cc1ccco1,8.8,0.9,-23.8,-15.5,14.3,34.1*
CC1CCC(NC(=O)CN(C)CC(=O)Nc2ccc(F)cc2)CC1 (stereo unspecified),15.6,-0.2,-15.8,-8.6,-14.2,-0.8
Nc1c(C(=O)O)cnc2c(-c3ccc(Cl)cc3)cnn12,5.9,0.0,-12.7,-3.5,-8.7,8.8
CC1(C)CC(=O)C=C(Nc2ccc(O)cc2)C1,-7.3,0.1,·,3.6,·,·
Nc1c(C(=O)O)sc2nc3c(cc12)CCCC3,7.2,16.1*,3.8,4.6,-24.4,7.8
CCN(CC)CC#CCOC(=O)C(O)(c1ccccc1)C1CCCCC1 (stereo unspecified),·,·,-21.8,·,-27.0,12.6
CCN(C(=O)CCS(=O)(=O)c1cccc2nonc12)c1ccc(F)cc1,-11.4,0.3,-3.7,-8.3,-4.0,45.6
Cc1ccc(C)c(N2CCN(C(=O)CCS(=O)(=O)c3cccc4nonc34)CC2)c1,9.8,2.1,-9.4,3.6,4.1,23.0
CCOC(=O)/C(=C\c1ccc([N+](=O)[O-])o1)NC(=O)c1ccccc1,9.2,0.4,-17.1,-10.8,-27.2,43.0*
Oc1ccccc1-c1cncn1Cc1ccccc1,-11.4,1.7,-15.3,2.4,9.0,-8.3
Cc1ccc(NC(=O)C2CCCN2S(=O)(=O)c2ccc3c(c2)n(C)c(=O)c(=O)n3C)c(C)c1 (stereo unspecified),16.6,0.3,0.6,-3.0,0.9,11.7
Cc1ccc(C)c(Nc2c(F)c(F)c(F)c(F)c2C(=O)O)c1,16.7,0.1,1.5,0.2,-1.8,22.4
O=C(NC1CCN(C(=O)Nc2ccc(F)cc2)CC1)c1ccc(F)cc1,20.7,2.0,3.3,-18.7,1.4,19.9
CN1Cc2c(N3CCOCC3)nc3sc(C(=O)c4ccc(Br)cc4)c(N)c3c2CC1(C)C,16.9,4.2,34.6*,-5.9,5.4,4.8
CCOc1cc(/C=C2\NC(=O)NC2=O)ccc1OC(C)C(=O)O (stereo unspecified),5.7,0.1,-6.3,0.8,-12.1,41.6*
C=C(C)C(O)CC/C(C)=C/Cc1c(O)ccc(C(=O)/C=C/c2ccc(O)cc2)c1O (stereo unspecified),-4.2,7.4,30.9*,10.4,30.3,2.3
OC1CCC(Nc2ccn3nc(-c4cccc(OCc5ccccc5)c4)cc3n2)CC1 (stereo unspecified),-7.2,5.3,·,28.7*,·,·

# High-throughput results from PubChem.
